The source made the active and inactive calls. The calls are words filed in the database; no cut-off is given here.
Legend:
D(2) dopamine receptor = D(2) dopamine receptor (Rattus norvegicus, UniProt P61169); assay: Binding affinity at Dopamine receptor D2 in rat corpus striatum by displacing [3H]-spiperone.; format: tissue-based
Method in brief: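 Washed membranes from male Sprague-Dawley rat corpora striata were preincubated 10 min at 37 °C in Hepes-KOH pH 7.4 buffer with NaCl, KCl, CaCl2, MgCl2, ascorbic acid and 10 μM pargyline. 20-50 μg protein was incubated with 100 pM [3H]spiperone for 15 min at 37 °C, in duplicate. Nonspecific binding was defined with 10 μM D-(+)-butaclamol. IC50 came from log-probit linear regression over 3-5 concentrations.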

Rattus norvegicus [1] = assay: Effective oral dose that conditioned avoidance response in rat; format: functional
Method in brief: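 On day 10, trained rats (groups of 5-10) were given drug or vehicle by oral gavage and tested at the time of maximal activity. Responses over 30 min (11 trials at 3-min intervals) were pooled across dose levels to calculate the dose suppressing avoidance in 50% of animals (ED50).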

Rattus norvegicus [2] = assay: Effective oral dose that produce reversal of trifluoperazine-induced catalepsy in rat; format: functional
Rattus norvegicus [3] = species: Rattus norvegicus; assay: Maximum effective dose that causes vogel anticonflict effect when given through oral route; IA=Inactive; format: functional, organism-based
Method in brief: (§1)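 Reverse day-night cycled rats were water deprived 24 h, bottle trained for 15 min, then deprived a further 23.5 h. Compound was given orally before testing, and licks were counted, with brief grid shocks after a set lick number. Activity meant more licking than controls (Student's t test, p < 0.05). Maximum dose examined was 20 mg/kg.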

Rattus norvegicus [4] = assay: Inhibition of dorsal raphe neuron firing when given iv; format: functional
Rattus norvegicus [5] = species: Rattus norvegicus; assay: Maximum effective dose that causes vogel anticonflict effect when given through oral route; format: functional; conditions: read-out: MED; method in brief: as §1
Rattus norvegicus [6] = assay: Induction of serotonin syndrome when given po
Rattus norvegicus [7] = species: Rattus norvegicus; assay: Inhibition of induced serotonin syndrome; IA=Inactive; format: functional, organism-based
Rattus norvegicus [8] = species: Rattus norvegicus; assay: Inhibition of dorsal raphe neuron firing; format: functional

Chain of D(2) dopamine receptor (P61169 whole entry): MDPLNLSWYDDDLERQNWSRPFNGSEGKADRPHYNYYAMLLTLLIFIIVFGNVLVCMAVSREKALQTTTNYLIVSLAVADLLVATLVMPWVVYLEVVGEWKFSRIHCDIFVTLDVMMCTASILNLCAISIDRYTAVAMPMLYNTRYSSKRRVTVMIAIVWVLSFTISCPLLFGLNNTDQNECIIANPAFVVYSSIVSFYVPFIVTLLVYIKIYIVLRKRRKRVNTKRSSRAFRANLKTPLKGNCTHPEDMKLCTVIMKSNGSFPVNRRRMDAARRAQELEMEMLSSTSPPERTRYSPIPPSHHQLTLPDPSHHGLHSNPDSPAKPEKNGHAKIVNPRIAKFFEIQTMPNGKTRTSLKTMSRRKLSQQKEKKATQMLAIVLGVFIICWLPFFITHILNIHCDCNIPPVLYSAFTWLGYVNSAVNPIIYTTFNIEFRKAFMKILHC

O=C1CC(c2ccccc2)(c2ccccc2)C(=O)N1CCCCN1CCN(c2nsc3ccccc23)CC1
IC50 (D(2) dopamine receptor): 0.23 µM
ED50 (Rattus norvegicus [1]): > 100 mg/kg
ED50 (Rattus norvegicus [2]): > 20 mg/kg

CC1(c2ccc(F)cc2)CC(=O)N(CCN2CCN(c3ncccn3)CC2)C1=O (stereo not given)
IC50 (D(2) dopamine receptor): > 1 µM
ED50 (Rattus norvegicus [1]): > 100 mg/kg
ED50 (Rattus norvegicus [2]): > 20 mg/kg

CC1(c2ccccc2)CC(=O)N(CCCCN2CCN(c3ncccn3)CC2)C1=O.Cl (stereo not given)
IC50 (D(2) dopamine receptor): > 1 µM
ED50 (Rattus norvegicus [1]): 60 mg/kg

CC1(c2ccc(F)cc2)CC(=O)N(CCCCN2CCN(c3ncccc3C#N)CC2)C1=O (stereo not given)
IC50 (D(2) dopamine receptor): 0.71 µM
ED50 (Rattus norvegicus [1]): 100 mg/kg
ED50 (Rattus norvegicus [2]): 20 mg/kg
MED (Rattus norvegicus [3]): inactive

CC1(c2ccc(F)cc2)CC(=O)N(CCCCN2CCN(c3nsc4ccccc34)CC2)C1=O (stereo not given)
IC50 (D(2) dopamine receptor): 0.12 µM
ED50 (Rattus norvegicus [1]): 100 mg/kg
ED50 (Rattus norvegicus [2]): > 20 mg/kg

Cl.O=C1CC2(CCc3ccccc32)C(=O)N1CCCCN1CCN(c2ncccn2)CC1 (stereo not given)
IC50 (D(2) dopamine receptor): 1.3 µM
ED50 (Rattus norvegicus [1]): 54 mg/kg
ED50 (Rattus norvegicus [2]): 11.5 mg/kg
MED (Rattus norvegicus [3]): inactive

CC1(c2ccc(F)cc2)CC(=O)N(CCCN2CCN(c3ncccn3)CC2)C1=O (stereo not given)
IC50 (D(2) dopamine receptor): > 1 µM
ED50 (Rattus norvegicus [1]): > 100 mg/kg
ED50 (Rattus norvegicus [2]): > 20 mg/kg

CC1(c2ccc(F)cc2)CC(=O)N(CCCCN2CCN(c3ncccn3)CC2)C1=O (stereo not given)
IC50 (D(2) dopamine receptor): > 1 µM
ED50 (Rattus norvegicus [1]): 56 mg/kg
ED50 (Rattus norvegicus [2]): 11 mg/kg
MED (Rattus norvegicus [3]): inactive

Cl.O=C1CC2(CCCc3ccccc32)C(=O)N1CCCCN1CCN(c2ncccn2)CC1 (stereo not given)
IC50 (D(2) dopamine receptor): > 1 µM
ED50 (Rattus norvegicus [1]): 50 mg/kg
ED50 (Rattus norvegicus [2]): > 20 mg/kg
MED (Rattus norvegicus [3]): inactive

Cl.N#Cc1cccnc1N1CCN(CCCCN2C(=O)c3ccc([N+](=O)[O-])cc3C2=O)CC1
IC50 (D(2) dopamine receptor): > 1 µM
ED50 (Rattus norvegicus [1]): 78 mg/kg
ED50 (Rattus norvegicus [2]): > 20 mg/kg

N#Cc1cccnc1N1CCN(CCCCN2C(=O)CC(c3ccccc3)(c3ccccc3)C2=O)CC1
IC50 (D(2) dopamine receptor): > 1 µM
ED50 (Rattus norvegicus [1]): > 100 mg/kg
ED50 (Rattus norvegicus [2]): > 20 mg/kg

CC1(C)CC(=O)N(CCCCN2CCN(c3ncccn3)CC2)C(=O)C1.Cl [GEPIRONE HYDROCHLORIDE]
ED50 (Rattus norvegicus [1]): 53 mg/kg
ED50 (Rattus norvegicus [2]): 6.5 mg/kg
ED50 (Rattus norvegicus [4]): 0.025 mg/kg
minimal effective dose (Rattus norvegicus [5]): 1 mg/kg
ED50 (Rattus norvegicus [6]): 17.1 mg/kg

Cl.O=C1CC2(CCCC2)CC(=O)N1CCCCN1CCN(c2ncccn2)CC1 [BUSPIRONE HYDROCHLORIDE]
ED50 (Rattus norvegicus [7]): inactive
ED50 (Rattus norvegicus [2]): 3.6 mg/kg
ED50 (Rattus norvegicus [8]): 0.01 mg/kg
minimal effective dose (Rattus norvegicus [5]): 1 mg/kg

O=C1c2ccc([N+](=O)[O-])cc2C(=O)N1CCCCN1CCN(c2ncccn2)CC1
IC50 (D(2) dopamine receptor): > 1 µM
ED50 (Rattus norvegicus [1]): 75 mg/kg
ED50 (Rattus norvegicus [2]): > 20 mg/kg

Cl.O=C1C2CC=CCC2C(=O)N1CCCCN1CCN(c2ncccn2)CC1 (stereo not given)
IC50 (D(2) dopamine receptor): > 1 µM
ED50 (Rattus norvegicus [1]): > 100 mg/kg

CSc1nc(N2CCN(CCCCN3C(=O)c4ccccc4C3=O)CC2)ncc1F.Cl
IC50 (D(2) dopamine receptor): > 1 µM
ED50 (Rattus norvegicus [1]): > 100 mg/kg
ED50 (Rattus norvegicus [2]): > 20 mg/kg

O=C1c2ccccc2C(=O)N1CCCCN1CCN(c2ncccn2)CC1
IC50 (D(2) dopamine receptor): > 1 µM
ED50 (Rattus norvegicus [1]): 65 mg/kg
ED50 (Rattus norvegicus [2]): 20 mg/kg
MED (Rattus norvegicus [3]): inactive

Cl.O=C1CC2(CCc3ccccc3C2)C(=O)N1CCCCN1CCN(c2ncccn2)CC1 (stereo not given)
IC50 (D(2) dopamine receptor): 0.54 µM
ED50 (Rattus norvegicus [1]): 58 mg/kg
ED50 (Rattus norvegicus [2]): 13 mg/kg
minimal effective dose (Rattus norvegicus [5]): 5 mg/kg

O=C1c2cc(Cl)c(Cl)cc2C(=O)N1CCCCN1CCN(c2ncccn2)CC1
IC50 (D(2) dopamine receptor): > 1 µM
ED50 (Rattus norvegicus [1]): > 100 mg/kg

Cc1ccc(S(=O)(=O)O)cc1.O=C1CC2(CCCc3ccccc32)C(=O)N1CCCCN1CCN(c2nsc3ccccc23)CC1 (stereo not given)
ED50 (Rattus norvegicus [1]): > 100 mg/kg
ED50 (Rattus norvegicus [2]): > 20 mg/kg

O=C1c2c(Cl)c(Cl)c(Cl)c(Cl)c2C(=O)N1CCCCN1CCN(c2ncccn2)CC1
IC50 (D(2) dopamine receptor): > 1 µM
ED50 (Rattus norvegicus [1]): > 100 mg/kg
ED50 (Rattus norvegicus [2]): > 20 mg/kg

O=C1CC(c2ccccc2)(c2ccccc2)C(=O)N1CCCCN1CCN(c2ncccn2)CC1
IC50 (D(2) dopamine receptor): > 1 µM
ED50 (Rattus norvegicus [1]): > 100 mg/kg
ED50 (Rattus norvegicus [2]): > 20 mg/kg
minimal effective dose (Rattus norvegicus [5]): 10 mg/kg

Cl.N#Cc1cccnc1N1CCN(CCCCN2C(=O)CC3(CCCc4ccccc43)C2=O)CC1 (stereo not given)
IC50 (D(2) dopamine receptor): 0.31 µM
ED50 (Rattus norvegicus [1]): 100 mg/kg
ED50 (Rattus norvegicus [2]): > 20 mg/kg

Reference: ChEMBL document CHEMBL1123465, “Buspirone analogues. 2. Structure-activity relationships of aromatic imide derivatives” (J Med Chem, 1986)
